ChEMBL document CHEMBL1129645, “A novel series of [2-[methyl(2-phenethyl)amino]-2-oxoethyl] benzene-containing leukotriene B4 antagonists: initial structure-activity relationships” (J Med Chem, 1996)

Tests used:
[1] = biological target: T1, Leukotriene B4 receptor 1 (Homo sapiens, UniProt Q15722); test: Compound tested for binding affinity against Leukotriene B4 receptor using radioligand binding assay from Human PMN cells at a concentration of 300 nM.; type: cell-based
Summary of the method: (§1)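 Human PMNs from acid-citrate-dextrose blood, used within 2 h, isolated by dextran sedimentation and Histopaque 1077 with hypotonic erythrocyte lysis. Cells were resuspended in Hanks/5 mM HEPES pH 7.4/1% ovalbumin. Compound in DMSO, 0.5 nM [3H]LTB4 and 3 × 10^6 PMN/mL were incubated 20 min at 4 °C, then GF/B filtered and scintillation counted. Nonspecific binding was defined with 1 µM LTB4. Read-out was % inhibition or IC50.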

[2] = test system: Leukotriene B4 receptor (Cavia porcellus); test: Compound tested for binding affinity against Leukotriene B4 receptor using radioligand binding assay from guinea pig spleen membranes at a concentration of 300 nM.; settings: Membrane
[3] = biological target: T1, Leukotriene B4 receptor 1; test: (§2) Compound tested for binding affinity against Leukotriene B4 receptor using radioligand binding assay from Human PMN cells; type: cell-based
Summary of the method: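 Cells were resuspended in Hanks/5 mM HEPES pH 7.4/1% ovalbumin. Compound in DMSO, 0.5 nM [3H]LTB4 and 3 × 10^6 PMN/mL were incubated 20 min at 4 °C, then GF/B filtered and scintillation counted. Nonspecific binding was defined with 1 µM LTB4. Read-out was % inhibition or IC50.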

[4] = biological target: Leukotriene B4 receptor (Cavia porcellus); test: Binding affinity for Leukotriene B4 receptor of guinea pig spleen membranes
[5] = biological target: T1, Leukotriene B4 receptor 1; test: as §2; type: cell-based; summary of the method: as §1; remark: listed apart in the source

T1 sequence (Q15722 whole entry): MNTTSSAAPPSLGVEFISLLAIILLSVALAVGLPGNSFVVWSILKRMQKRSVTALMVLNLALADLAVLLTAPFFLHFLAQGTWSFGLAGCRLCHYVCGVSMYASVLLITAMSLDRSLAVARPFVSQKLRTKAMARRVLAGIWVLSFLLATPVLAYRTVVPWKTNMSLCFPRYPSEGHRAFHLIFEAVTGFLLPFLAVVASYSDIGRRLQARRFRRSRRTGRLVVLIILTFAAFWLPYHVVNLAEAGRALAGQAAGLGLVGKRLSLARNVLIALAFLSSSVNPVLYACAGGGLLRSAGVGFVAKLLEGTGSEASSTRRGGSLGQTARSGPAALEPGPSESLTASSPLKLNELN

I [1] [%]	IC50 [4] [µM]	SMILES	other results
0	–	COC(=O)c1cc(CC(=O)N(C)CCc2ccccc2)ccc1-c1ccccc1	I [2]: 37%
–	0.0656	CN(CCc1ccccc1)C(=O)Cc1ccc(OCc2ccccc2)cc1	IC50 [3]: 0.9 µM
16	1.2	CN(CCc1ccccc1)C(=O)Cc1cc(CC(=O)O)cc(OC/C=C/c2ccccc2)c1	–
18	–	CN(CCc1ccccc1)C(=O)Cc1ccc(-c2ccccc2)c(CO)c1	–
–	0.0533	CN(CCc1ccccc1)C(=O)Cc1cc(OCC(=O)O)cc(OCc2ccccc2)c1	–
–	0.0446	CN(CCc1ccccc1)C(=O)Cc1ccc(-c2ccccc2)c(/C=C/C(=O)O)c1	IC50 [5]: 0.2 µM
–	0.027	CN(CCc1ccccc1)C(=O)Cc1ccc(-c2ccccc2)c(C(=O)O)c1	–
–	0.065	C/C(=C\c1cc(CC(=O)N(C)CCc2ccccc2)ccc1-c1ccccc1)C(=O)O	–
–	0.225	CN(CCc1ccccc1)C(=O)Cc1cccc(OCc2ccccc2)c1	–
27	0.00227	CN(CCc1ccccc1)C(=O)Cc1ccc(OCc2ccccc2)c(/C=C/C(=O)O)c1	–
28	0.25	CN(CCc1ccccc1)C(=O)Cc1cc(OCc2ccccc2)ccc1C(=O)O	–
–	0.2	CN(CCc1ccccc1)C(=O)Cc1cc(CC(=O)O)cc(OCc2ccccc2)c1	–
29	0.143	C/C(=C\C(=O)O)c1cc(CC(=O)N(C)CCc2ccccc2)cc(OCc2ccccc2)c1	–
